Laboratory results: ChEMBL document CHEMBL1240394, “Antibacterial activity of N-pentylpantothenamide is due to inhibition of coenzyme a synthesis” (2010)
Activity calls are given as the source filed them.

What was measured:
[1] = tested on: Escherichia coli; test: Induction of holo-ACP accumulation in Escherichia coli JT6 pJT5 plasmid expressing AcpH at 100 ug/ml after 3 hrs by Western blotting; type: functional, organism-based
In short: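 JT6 cells carrying pJT5 (AcpH under arabinose control), with empty pBAD322 as the vector control, treated with 100 μg/ml N5-Pan. At 3 h, crude cell extracts were run on conformationally sensitive gel electrophoresis. Proteins were electroblotted and probed by Western blot with anti-ACP antibody.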

[2] = tested on: Escherichia coli; test: Inhibition of coenzyme A synthesis in acpH null mutant containing Escherichia coli JT6 transformed with pBAD24 plasmid expressing CoaE gene assessed as decrease in acetyl CoA level at 100 ug/ml after 90 mins by HPLC relative to untreated control; type: functional, organism-based
[3] = tested on: Escherichia coli; test: Induction of ethyldethia-ACP accumulation in Escherichia coli JT6 at 200 ug/ml by gel electrophoresis; type: functional, organism-based
In short: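 Exponentially growing E. coli JT6 (UB1005 tolC::Tn10, lacking the outer membrane efflux exit duct) in M9 minimal medium with 0.4% glycerol and 0.1% vitamin-free Casamino Acids. Culture supplemented with 200 μg/ml N5-Pan. ACP species resolved by conformationally sensitive gel electrophoresis.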

[4] = tested on: Escherichia coli; test: Antibacterial activity against Escherichia coli JT13 deficient in acpH gene assessed as microbial growth inhibition
[5] = tested on: Escherichia coli; test: Antibacterial activity against acpH null mutant containing Escherichia coli JT6 transformed with pJT5 expressing AcpH assessed as microbial growth inhibition; type: functional, organism-based
[6] = tested on: Escherichia coli; test: Inhibition of coenzyme A synthesis in acpH null mutant containing Escherichia coli JT6 transformed with pBAD24 plasmid expressing CoaBC gene assessed as decrease in acetyl CoA level at 100 ug/ml after 90 mins by HPLC relative to untreated control; type: functional, organism-based
[7] = tested on: Escherichia coli; test: Inhibition of coenzyme A synthesis in acpH null mutant containing Escherichia coli JT6 transformed with pBAD24 plasmid expressing CoaA gene assessed as decrease in acetyl CoA level at 100 ug/ml after 90 mins by HPLC relative to untreated control; type: functional, organism-based
[8] = tested on: Escherichia coli; test: Inhibition of coenzyme A synthesis in acpH null mutant containing Escherichia coli JT6 transformed with pBAD24 plasmid expressing CoaD gene assessed as decrease in acetyl CoA level at 100 ug/ml after 90 mins by HPLC relative to untreated control; type: functional, organism-based
[9] = tested on: Escherichia coli; test: Antibacterial activity against Escherichia coli JT6 assessed as microbial growth inhibition
[10] = tested on: Escherichia coli; test: Inhibition of coenzyme A synthesis in Escherichia coli JT7 carrying panD deletion assessed as decrease in acetyl CoA level at 100 ug/ml after 90 mins by HPLC relative to untreated control; type: functional
In short: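 The culture was split, one half given 100 μg/ml N5-Pan, and both incubated a further 90 min. CoA pools were extracted and analysed by reverse-phase C18 HPLC with internal standards.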

CCCCCNC(=O)CCNC(=O)[C@H](O)C(C)(C)CO
active: Activity [1] | inhibition [2] | Activity [3] | growth inhibition (GI) [4] | inhibition [6] | inhibition [7] | inhibition [8] | growth inhibition (GI) [9]
inactive: growth inhibition (GI) [5]
>10: fold change (FC) [10]
